# Data from ChEMBL document CHEMBL1139927, “A new class of nifuroxazide analogues: synthesis of 5-nitrothiophene derivatives with antimicrobial activity against multidrug-resistant Staphylococcus aureus” (2007).
# Columns and labels:
# Format in all cases: functional
# Staphylococcus aureus [1] = assay: Antimicrobial activity against multidrug-resistant Staphylococcus aureus 3SP/R33 after 18 hrs by serial dilution test; conditions: 3SP/R33, 18 h
# How it was run: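 Broth twofold macro-dilution in Tryptic Soy Broth. Inoculum came from fresh cultures grown on plate count agar for 18 h at 35 °C and was adjusted to McFarland no. 1. Compound stocks were made in DMSO (2–5% in assay), with ethanol as co-solvent, and diluted in TSB. Tubes were incubated at 35 °C for 18 h. MIC = lowest concentration giving no visible growth; run in quadruplicate.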
# Staphylococcus aureus [2] = assay: Antimicrobial activity against multidrug-resistant Staphylococcus aureus 3SP/R33 […] after 24 hrs; conditions: 3SP/R33, 24 h
# How it was run: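 MBC: 10 µL was taken from each tube that stayed clear in the broth dilution MIC test. Each aliquot was spread over the whole surface of a Müller–Hinton agar plate, and plates were incubated at 35 °C for 24 h to read bactericidal concentration.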
# Staphylococcus aureus [3] = assay: Antimicrobial activity against Staphylococcus aureus ATCC 25923 after 18 hrs by serial dilution test; conditions: ATCC 25923, 18 h
# How it was run: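 Twofold broth macro-dilution in Tryptic Soy Broth. Inoculum taken from fresh 18 h, 35 °C cultures on plate count agar and adjusted to McFarland no. 1. Compounds prepared as DMSO stocks and diluted in TSB, with ethanol as co-solvent and 2–5% DMSO in the assay. Tubes incubated at 35 °C for 18 h and read visually. MIC is the lowest concentration giving complete growth inhibition; run in quadruplicate.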
smiles,measurement,setting,value
CCCCNc1ccc(C(=O)N/N=C/c2ccc([N+](=O)[O-])s2)cc1,MIC,Staphylococcus aureus [1],6.22 µg/mL
same,MBC,Staphylococcus aureus [2],> 49.8 µg/mL
same,MIC,Staphylococcus aureus [3],≤ 22.4 µM
O=C(N/N=C/c1ccc([N+](=O)[O-])s1)c1ccccc1,MIC,Staphylococcus aureus [1],3.9 µg/mL
same,MBC,Staphylococcus aureus [2],≥ 125 µg/mL
same,MIC,Staphylococcus aureus [3],≤ 16.7 µM
O=C(N/N=C/c1ccc([N+](=O)[O-])s1)c1ccc(Cl)cc1,MIC,Staphylococcus aureus [1],1.09 µg/mL
same,MBC,Staphylococcus aureus [2],2.18 µg/mL
same,MIC,Staphylococcus aureus [3],≤ 5.52 µM
CCCCc1ccc(C(=O)N/N=C/c2ccc([N+](=O)[O-])s2)cc1,MIC,Staphylococcus aureus [1],12.7 µg/mL
same,MBC,Staphylococcus aureus [2],> 50.8 µg/mL
same,MIC,Staphylococcus aureus [3],≤ 40.7 µM
CCc1ccc(C(=O)N/N=C/c2ccc([N+](=O)[O-])s2)cc1,MIC,Staphylococcus aureus [1],5.8 µg/mL
same,MBC,Staphylococcus aureus [2],> 92.8 µg/mL
same,MIC,Staphylococcus aureus [3],≤ 22.2 µM
O=C(N/N=C/c1ccc([N+](=O)[O-])s1)c1ccc(Br)cc1,MIC,Staphylococcus aureus [1],0.63 µg/mL
same,MBC,Staphylococcus aureus [2],0.63 µg/mL
same,MIC,Staphylococcus aureus [3],≤ 2.12 µM
CCCOc1ccc(C(=O)N/N=C/c2ccc([N+](=O)[O-])s2)cc1,MIC,Staphylococcus aureus [3],≤ 24.3 µM
CC(=O)c1ccc(C(=O)N/N=C/c2ccc([N+](=O)[O-])s2)cc1,MIC,Staphylococcus aureus [1],0.11 µg/mL
same,MBC,Staphylococcus aureus [2],0.22 µg/mL
same,MIC,Staphylococcus aureus [3],≤ 0.44 µM
O=C(N/N=C/c1ccc([N+](=O)[O-])s1)c1ccc(Cl)c(Cl)c1,MIC,Staphylococcus aureus [1],0.63 µg/mL
same,MBC,Staphylococcus aureus [2],0.63 µg/mL
same,MIC,Staphylococcus aureus [3],≤ 2.21 µM
O=C(N/N=C/c1ccc([N+](=O)[O-])s1)c1ccc(I)cc1,MIC,Staphylococcus aureus [1],5.55 µg/mL
same,MBC,Staphylococcus aureus [2],> 88.8 µg/mL
same,MIC,Staphylococcus aureus [3],≤ 14 µM
CC(C)c1ccc(C(=O)N/N=C/c2ccc([N+](=O)[O-])s2)cc1,MIC,Staphylococcus aureus [1],5.02 µg/mL
same,MBC,Staphylococcus aureus [2],> 40.2 µg/mL
same,MIC,Staphylococcus aureus [3],≤ 28.6 µM
C=Cc1ccc(C(=O)N/N=C/c2ccc([N+](=O)[O-])s2)cc1,MIC,Staphylococcus aureus [1],3.38 µg/mL
same,MBC,Staphylococcus aureus [2],> 54 µg/mL
same,MIC,Staphylococcus aureus [3],≤ 15.7 µM
CCCc1ccc(C(=O)N/N=C/c2ccc([N+](=O)[O-])s2)cc1,MIC,Staphylococcus aureus [1],7.25 µg/mL
same,MBC,Staphylococcus aureus [2],> 29 µg/mL
same,MIC,Staphylococcus aureus [3],≤ 36.5 µM
CCCCOc1ccc(C(=O)N/N=C/c2ccc([N+](=O)[O-])s2)cc1,MIC,Staphylococcus aureus [1],10.3 µg/mL
same,MBC,Staphylococcus aureus [2],> 41.2 µg/mL
same,MIC,Staphylococcus aureus [3],≤ 35.4 µM
